Tests used:
[1] = Cytotoxicity against african green monkey Vero cells assessed as minimum compound concentration required to causes microscopically detectable alteration of normal cell morphology; assay type: cell-based; conditions: chlorocebus sabaeus
In short: (§1)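 Confluent, non-proliferating cell cultures were exposed to the compounds. The endpoint was the minimum concentration producing a microscopically detectable alteration of normal cell morphology.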

[2] = test system: Human alphaherpesvirus 3; test: Antiviral activity against […] expressing thymidine kinase infected in HEL cells assessed as reduction of virus plaque formation after 4 days; assay type: functional, cell-based; conditions: Human alphaherpesvirus 3, strain Oka vaccine, 96 h
[3] = test system: Influenza A virus; test: Antiviral activity against Influenza A virus H3N2 infected in MDCK cells assessed as reduction visual scoring of virus-induced cytopathogenicity after 4 days; assay type: functional, organism-based; conditions: 96 h
In short: (§2)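 MDCK monolayers infected with 100 CCID50 of influenza A (H1N1 or H3N2) or influenza B, with varying compound concentrations. Cytopathicity read when untreated infected controls reached complete CPE.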

[4] = test system: Human immunodeficiency virus 1; test: Antiviral activity against HIV1 infected in human CEM cells assessed as inhibition of virus-induced cytopathic effect after 4 days; assay type: functional, organism-based; conditions: Human immunodeficiency virus 1, CCRF-CEM, 96 h
In short: (§3)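 CEM T-lymphocytes (~3 × 10^5 cells/ml) were infected with HIV-1 IIIB or HIV-2 ROD at ~100 CCID50, then immediately plated with a range of compound concentrations. Giant cell formation was scored microscopically after 4 days at 37 °C. Cytostatic activity was tested in parallel in uninfected CEM cells.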

[5] = Inhibition of beta-hematin formation assessed as Ferriprotoporphyrin IX biomineralisation at 1 mg/ml after 24 hrs; assay type: functional
In short: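 Hemin chloride (0.5 mg/ml in DMSO) mixed with 0.5 M sodium acetate buffer pH 4.4 and drug or solvent control, incubated 37 °C for 24 h. Pellet washed with DMSO to remove unreacted hemin, dissolved in 0.1 N NaOH, absorbance read at 405 nm; percent inhibition relative to control. Highest concentration tested 1 mg/ml.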

[6] = test system: Influenza A virus; test: Antiviral activity against Influenza A virus H3N2 infected in MDCK cells assessed as inhibition of virus-induced cytopathogenicity after 4 days by colorimetric formazan-based MTS assay; assay type: functional, organism-based; conditions: 96 h
[7] = test system: Influenza B virus; test: Antiviral activity against Influenza B virus infected in MDCK cells assessed as reduction visual scoring of virus-induced cytopathogenicity after 4 days; assay type: functional, organism-based; conditions: 96 h; in short: as §2
[8] = test system: Human betaherpesvirus 5; test: Antiviral activity against Human cytomegalovirus Davis infected in HEL cells assessed as inhibition of virus plaque formation after 4 days; assay type: functional, organism-based; conditions: Human betaherpesvirus 5, Davis, 96 h
[9] = test system: Sindbis virus; test: Antiviral activity against Sindbis virus infected in african green monkey Vero cells assessed as inhibition of virus-induced cytopathogenicity after 4 days; assay type: functional, organism-based; conditions: 96 h
In short: (§4)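 Confluent HEL, Vero or HeLa monolayers were inoculated with 100 CCID50 of virus in the presence of varying concentrations of compound. Cytopathicity was scored when it reached completion in untreated, virus-infected control cultures.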

[10] = Selectivity index, ratio of CC50 for MDCK cells to IC50 for chloroquine-resistant Plasmodium falciparum K1; assay type: functional
In short: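 Selectivity index computed as MTS-based CC50 on MDCK cells divided by IC50 against P. falciparum K1.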

[11] = test system: Human alphaherpesvirus 1; test: Antiviral activity against thymidine kinase-deficient acyclovir-resistant HSV1 KOS infected in HEL cells assessed as inhibition of virus-induced cytopathogenicity after 4 days; assay type: functional, organism-based; conditions: Human alphaherpesvirus 1, KOS, 96 h
In short: (§5)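 Confluent HEL or HeLa monolayers infected with 100 CCID50 of virus in the presence of varying compound concentrations.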

[12] = test system: HeLa; test: Cytotoxicity against human HeLa cells assessed as cell viability by colorimetric formazan-based MTS assay
[13] = test system: Coxsackievirus B4; test: Antiviral activity against Coxsackie virus B4 infected in african green monkey Vero cells assessed as inhibition of virus-induced cytopathogenicity after 4 days; assay type: functional, organism-based; conditions: Enterovirus B, 96 h; in short: as §4
[14] = test system: Human alphaherpesvirus 3; test: Antiviral activity against thymidine kinase-deficient […] infected in HEL cells assessed as reduction of virus plaque formation after 4 days; assay type: functional, organism-based; conditions: Human alphaherpesvirus 3, 07-1, HEL, 96 h
[15] = test system: Human alphaherpesvirus 2; test: Antiviral activity against HSV2 G infected in HEL cells assessed as inhibition of virus-induced cytopathogenicity after 4 days; assay type: functional, organism-based; conditions: Human alphaherpesvirus 2, strain G, 96 h; in short: as §4
[16] = test system: Human respirovirus 3; test: Antiviral activity against Parainfluenza-3 virus infected in african green monkey Vero cells assessed as inhibition of virus-induced cytopathogenicity after 4 days; assay type: functional, organism-based; conditions: Human respirovirus 3, Vero, 96 h; in short: as §4
[17] = test system: Felid alphaherpesvirus 1; test: Antiviral activity against Feline herpesvirus infected in cat CRFK cells assessed as inhibition of virus-induced cytopathic effect after 4 days by colorimetric formazan-based MTS assay; assay type: functional, organism-based; conditions: Felid alphaherpesvirus 1, CRFK, 96 h
[18] = test system: Plasmodium falciparum; test: Antiplasmodial activity chloroquine-sensitive Plasmodium falciparum 3D7 infected in human A+ erythrocytes assessed as inhibition of [3H]-hypoxanthine incorporation after 24 hrs by scintillation counting; assay type: functional, organism-based
[19] = test system: Respiratory syncytial virus; test: Antiviral activity against Respiratory syncytial virus infected in human HeLa cells assessed as inhibition of virus-induced cytopathogenicity after 4 days; assay type: functional, organism-based; conditions: 96 h; in short: as §4
[20] = test system: Plasmodium falciparum; test: Antiplasmodial activity chloroquine-resistant Plasmodium falciparum K1 infected in human A+ erythrocytes assessed as inhibition of [3H]-hypoxanthine incorporation after 24 hrs by scintillation counting; assay type: functional, organism-based
[21] = test system: Plasmodium falciparum; test: Resistant factor, ratio of IC50 for chloroquine-resistant Plasmodium falciparum K1 to IC50 for chloroquine-sensitive Plasmodium falciparum 3D7; assay type: functional
In short: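 Resistance factor computed as IC50 against K1 divided by IC50 against 3D7, both from the [3H]hypoxanthine incorporation assay.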

[22] = Cytotoxicity against human HEL cells assessed as minimum compound concentration required to causes microscopically detectable alteration of normal cell morphology; assay type: cell-based; in short: as §1
[23] = test system: Mammalian orthoreovirus 1; test: Antiviral activity against Reovirus-1 infected in african green monkey Vero cells assessed as inhibition of virus-induced cytopathogenicity after 4 days; assay type: functional, organism-based; conditions: Mammalian orthoreovirus 1, Vero, 96 h; in short: as §4
[24] = test system: Influenza A virus; test: Antiviral activity against Influenza A virus H1N1 infected in MDCK cells assessed as reduction visual scoring of virus-induced cytopathogenicity after 4 days; assay type: functional, organism-based; conditions: 96 h; in short: as §2
[25] = test system: MDCK; test: Cytotoxicity against MDCK cells assessed as cell viability by colorimetric formazan-based MTS assay; parameters: species or system Canis lupus familiaris; conditions: dog, mdck
In short: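 Cytotoxicity on MDCK cells; 50% cytotoxic concentration from cell viability measured by colorimetric formazan-based MTS assay.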

[26] = test system: Vesicular stomatitis virus; test: Antiviral activity against Vesicular stomatitis virus infected in HeLa cells assessed as inhibition of virus-induced cytopathogenicity after 4 days; assay type: functional, organism-based; conditions: 96 h; in short: as §5
[27] = test system: Human betaherpesvirus 5; test: Antiviral activity against Cytomegalovirus AD-169 infected in HEL cells assessed as inhibition of virus plaque formation after 4 days; assay type: functional, organism-based; conditions: Human betaherpesvirus 5, AD169, HEL, 96 h
[28] = test system: Vesicular stomatitis virus; test: Antiviral activity against Vesicular stomatitis virus infected in HEL cells assessed as inhibition of virus-induced cytopathogenicity after 4 days; assay type: functional, organism-based; conditions: 96 h; in short: as §5
[29] = test system: Influenza B virus; test: Antiviral activity against Influenza B virus infected in MDCK cells assessed as inhibition of virus-induced cytopathogenicity after 4 days by colorimetric formazan-based MTS assay; assay type: functional, organism-based; conditions: 96 h
[30] = Cytotoxicity against MDCK cells assessed as minimum compound concentration required to causes microscopically detectable alteration of normal cell morphology; assay type: cell-based, Canis lupus familiaris; conditions: dog; in short: as §1
[31] = Cytotoxicity against human HeLa cells assessed as minimum compound concentration required to causes microscopically detectable alteration of normal cell morphology; assay type: cell-based; in short: as §1
[32] = test system: Human immunodeficiency virus 2; test: Antiviral activity against HIV2 infected in human CEM cells assessed as inhibition of virus-induced cytopathic effect after 4 days; assay type: functional, organism-based; conditions: Human immunodeficiency virus 2, CCRF-CEM, 96 h; in short: as §3
[33] = test system: Influenza A virus; test: Antiviral activity against Influenza A virus H1N1 infected in MDCK cells assessed as inhibition of virus-induced cytopathogenicity after 4 days by colorimetric formazan-based MTS assay; assay type: functional, organism-based; conditions: 96 h
[34] = test system: Feline infectious peritonitis virus; test: Antiviral activity against FIPV infected in cat CRFK cells assessed as inhibition of virus-induced cytopathic effect after 4 days by colorimetric formazan-based MTS assay; assay type: functional, cell-based; conditions: Alphacoronavirus 1, CRFK, 96 h
[35] = test system: Human alphaherpesvirus 1; test: Antiviral activity against HSV1 KOS infected in HEL cells assessed as inhibition of virus-induced cytopathogenicity after 4 days; assay type: functional, organism-based; conditions: Human alphaherpesvirus 1, KOS, 96 h; in short: as §5
[36] = test system: Punta Toro virus; test: Antiviral activity against Punta Toro virus infected in african green monkey Vero cells assessed as inhibition of virus-induced cytopathogenicity after 4 days; assay type: functional, organism-based; conditions: 96 h; in short: as §4
[37] = test system: Coxsackievirus B4; test: Antiviral activity against Coxsackie virus B4 infected in human HeLa cells assessed as inhibition of virus-induced cytopathogenicity after 4 days; assay type: functional, organism-based; conditions: Enterovirus B, 96 h; in short: as §4
[38] = Cytotoxicity against cat CRFK cells assessed as cell viability by colorimetric formazan-based MTS assay; parameters: species or system Felis catus; conditions: crfk

For CCOC(=O)c1c(C)nc(NCCCNc2ccnc3cc(Cl)ccc23)nc1-c1ccccc1, the MCC [1] was 100 µM, the EC50 [2] was greater than 4 µM and the EC50 [3] was greater than 0.16 µM. It also gave an EC50 [4] greater than 2 µM, an inhibition [5] of 100% and an EC50 [6] greater than 0.16 µM. For the same compound, the EC50 [7] was greater than 0.16 µM, the EC50 [8] was 4 µM and the EC50 [9] was greater than 20 µM. The “Ratio CC50/IC50” value [10] was 15.33, the EC50 [11] was greater than 100 µM and the CC50 [12] was 7.07 µM. The EC50 [13] was greater than 20 µM, the EC50 [14] was greater than 20 µM and the EC50 [15] was greater than 100 µM. The EC50 [16] was greater than 20 µM, the EC50 [17] was greater than 4 µM and the IC50 [18] was 0.247 µM. For the same compound, the EC50 [19] was greater than 100 µM, the IC50 [20] was 0.0522 µM and the “Ratio IC50” value [21] was 0.21. For the same compound, the MCC [22] was greater than 20 µM, the EC50 [23] was greater than 20 µM and the EC50 [24] was greater than 0.16 µM. The CC50 [25] was 0.8 µM, the EC50 [26] was greater than 100 µM and the EC50 [27] was 4 µM. The EC50 [28] was greater than 100 µM, the EC50 [29] was greater than 0.16 µM and the MCC [30] was 800 nM. For the same compound, the MCC [31] was greater than 100 µM, the EC50 [32] was greater than 2 µM and the EC50 [33] was greater than 0.16 µM. It also gave an EC50 [34] greater than 4 µM, an EC50 [35] greater than 100 µM and an EC50 [36] greater than 20 µM. For the same compound, the EC50 [37] was greater than 100 µM and the CC50 [38] was 15.9 µM.

Work on CCOC(=O)c1c(C)nc(NCCNc2ccnc3cc(Cl)ccc23)nc1-c1ccccc1 yielded an MCC [1] of 20 µM, an EC50 [2] greater than 4 µM and an EC50 [3] greater than 0.16 µM. For the same compound, the EC50 [4] was greater than 2 µM, the inhibition [5] was 96% and the EC50 [6] was greater than 0.16 µM. The EC50 [7] was greater than 0.16 µM, the EC50 [8] was greater than 4 µM and the EC50 [9] was greater than 4 µM. For the same compound, the “Ratio CC50/IC50” value [10] was 10.04, the EC50 [11] was greater than 4 µM and the CC50 [12] was 7.9 µM. For the same compound, the EC50 [13] was greater than 4 µM, the EC50 [14] was greater than 20 µM and the EC50 [15] was greater than 4 µM. For the same compound, the EC50 [16] was greater than 4 µM, the EC50 [17] was greater than 4 µM and the IC50 [18] was 0.0217 µM. The EC50 [19] was greater than 4 µM, the IC50 [20] was 0.139 µM and the “Ratio IC50” value [21] was 6.43. For the same compound, the MCC [22] was 20 µM, the EC50 [23] was greater than 4 µM and the EC50 [24] was greater than 0.16 µM. For the same compound, the CC50 [25] was 1.4 µM, the EC50 [26] was greater than 4 µM and the EC50 [27] was greater than 4 µM. For the same compound, the EC50 [28] was greater than 4 µM, the EC50 [29] was greater than 0.16 µM and the MCC [30] was 800 nM. It also gave an MCC [31] of 20 µM, an EC50 [32] greater than 2 µM and an EC50 [33] greater than 0.16 µM. For the same compound, the EC50 [34] was greater than 4 µM, the EC50 [35] was greater than 4 µM and the EC50 [36] was greater than 4 µM. For the same compound, the EC50 [37] was greater than 4 µM and the CC50 [38] was 7.3 µM.

NC12CC3CC(CC(C3)C1)C2 [AMANTADINE] showed an EC50 [3] of 5 µM, an EC50 [6] of 4.1 µM and an EC50 [7] greater than 200 µM. For the same compound, the EC50 [24] was 89 µM, the CC50 [25] was greater than 200 µM and the EC50 [29] was greater than 200 µM. The MCC [30] was greater than 200000 nM and the EC50 [33] was 154 µM.

From ChEMBL document CHEMBL2021854, “2-Aminopyrimidine based 4-aminoquinoline anti-plasmodial agents. Synthesis, biological activity, structure-activity relationship and mode of action studies” (Eur J Med Chem, 2012)
